Experimental data: ChEMBL document CHEMBL1938299, “Quinolinone-based agonists of S1P₁: use of a N-scan SAR strategy to optimize in vitro and in vivo activity” (Bioorg Med Chem Lett, 2012)
In brackets after ≈: the same amount, converted by molar mass.

Experiments:
[1] = target: T1, Sphingosine 1-phosphate receptor 1 (Homo sapiens, UniProt P21453); assay: Agonist activity at human S1P1 receptor expressed in human U2OS cells co-expressing eGFP assessed as receptor internalization into cytoplasm using Hoechst dye staining relative to 1-(4-(6-benzylbenzofuran-2-yl)-3- fluorobenzyl)azetidine-3-carboxylic acid; type: functional, cell-based
T1 sequence (P21453 whole entry): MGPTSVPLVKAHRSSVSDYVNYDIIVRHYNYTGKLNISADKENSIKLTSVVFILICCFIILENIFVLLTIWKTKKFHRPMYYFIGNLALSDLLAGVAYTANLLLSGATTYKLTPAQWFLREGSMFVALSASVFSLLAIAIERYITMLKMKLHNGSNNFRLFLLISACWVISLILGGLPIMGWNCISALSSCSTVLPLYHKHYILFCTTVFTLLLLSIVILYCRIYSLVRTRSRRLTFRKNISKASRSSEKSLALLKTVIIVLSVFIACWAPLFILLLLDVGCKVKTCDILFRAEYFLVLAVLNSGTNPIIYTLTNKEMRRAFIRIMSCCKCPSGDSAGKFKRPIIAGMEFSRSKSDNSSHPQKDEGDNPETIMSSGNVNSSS

[2] = target: T1, Sphingosine 1-phosphate receptor 1; assay: Agonist activity at human S1P1 receptor expressed in human U2OS cells co-expressing eGFP assessed as receptor internalization into cytoplasm using Hoechst dye staining; type: functional, cell-based
[3] = Solubility of the compound in phosphate-buffered saline at pH 7.4; type: physicochemical
In short: (§1)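 Compound solubility measured separately in 0.010 M aqueous HCl, in PBS at pH 7.4, and in simulated intestinal fluid.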

[4] = Plasma concentration in Lewis rat at 1 mg/kg, po after 24 hrs; type: ADME, organism-based; design: dose 1 mg/kg, route oral
In short: (§2)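 Female Lewis rats (N = 5/group) given a single oral dose (0.30, 1.0 or 3.0 mg/kg) in 20% Captisol or HPBCD, 1% HPMC, 1% Pluronic F68, pH 2.0 with MSA. At 24 h, blood lymphocytes were counted as percent of vehicle control and total plasma compound measured. Significance by ANOVA/Dunnett's test versus vehicle.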

[5] = Intrinsic clearance in rat liver microsomes assessed per mg of protein after 30 mins; type: ADME, Microsome; details: read-out: CLH
In short: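 Test compound incubated with rat liver microsomes for 30 min. Percent turnover measured and used to estimate intrinsic clearance.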

Rattus norvegicus [6] = assay: Immunosuppressive activity in Lewis rat assessed as reduction in circulating peripheral lymphocyte count at 1 mg/kg, po after 24 hrs relative to control; type: functional; design: scale not given: the % may be the effect or the level left; in short: as §2
[7] = Solubility of the compound in 0.010 M aqueous hydrogen chloride at pH 7.4; type: physicochemical; details: in the assay text read “hydrogen chloride” for “hydrogen chloride at pH 7.4”; in short: as §1
[8] = Efflux ratio of permeability in pig LLC-PK1 cells; type: ADME, cell-based, Sus scrofa
In short: (§3)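 LLC-PK1 porcine proximal tubule cell monolayers; apparent permeability (Papp) of test compound through the cells measured, along with efflux ratio.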

[9] = target: T2, Sphingosine 1-phosphate receptor 3 (Homo sapiens, UniProt Q99500); assay: Agonist activity at human S1P3 receptor expressed in CHO-K1 cells co-expressing Gq/i5 G-protein assessed as calcium mobilization by FLIPR assay; type: functional, cell-based
T2 sequence (Q99500 whole entry): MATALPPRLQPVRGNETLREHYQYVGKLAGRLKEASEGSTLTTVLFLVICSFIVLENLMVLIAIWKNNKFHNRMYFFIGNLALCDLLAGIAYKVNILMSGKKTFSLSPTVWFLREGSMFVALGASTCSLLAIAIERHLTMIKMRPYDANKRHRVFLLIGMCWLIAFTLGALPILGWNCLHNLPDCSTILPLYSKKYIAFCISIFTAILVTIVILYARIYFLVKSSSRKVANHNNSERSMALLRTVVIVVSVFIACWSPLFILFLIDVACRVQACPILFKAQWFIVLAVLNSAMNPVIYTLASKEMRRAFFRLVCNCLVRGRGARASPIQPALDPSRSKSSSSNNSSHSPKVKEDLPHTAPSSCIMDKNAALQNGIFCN

[10] = Solubility of the compound in simulated intestinal fluid at pH 7.4; type: physicochemical; in short: as §1
[11] = Apparent permeability of the compound in pig LLC-PK1 cells; type: ADME, cell-based, Sus scrofa; in short: as §3
Rattus norvegicus [12] = assay: Immunosuppressive activity in Lewis rat assessed as reduction in circulating peripheral lymphocyte count at 3 mg/kg, po after 24 hrs relative to control; type: functional; design: scale not given: the % may be the effect or the level left; in short: as §2
Rattus norvegicus [13] = assay: (§4) Oral bioavailability in Sprague-Dawley rat at 3 mg/kg; type: ADME, organism-based; details: in vivo
In short: (§5)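 Bioavailability in male Sprague–Dawley rats (N = 3/group), calculated from AUC0–∞ values obtained after a 1 mg/kg iv dose (DMSO vehicle) and a 3 mg/kg po dose (20% Captisol, 1% HPMC, 1% pluronic F68, pH 2.0 with MSA).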

Rattus norvegicus [14] = assay: (§6) AUC (0 to 24 hrs) in Sprague-Dawley rat at 3 mg/kg, po; type: ADME, organism-based, Plasma; design: time < 24 hr, dose 3 mg/kg, route oral; details: in vivo, 24 h
[15] = Plasma protein binding in rat; type: ADME, cell-free; details: read-out: PPB (converted)
In short: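 Rat plasma protein binding measured in vitro, with bound and free compound separated by ultracentrifugation; reported as percent bound.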

[16] = AUC (0 to 24 hrs) in Sprague-Dawley rat at 100 mg/kg, po; type: ADME, organism-based; design: time < 24 hr, dose 100 mg/kg, route oral; details: plasma
Rattus norvegicus [17] = assay: Immunosuppressive activity in po dosed Lewis rat assessed as reduction in circulating peripheral lymphocyte count after 24 hrs; type: functional, organism-based; in short: as §2
[18] = Volume of distribution at steady state in Sprague-Dawley rat at 1 mg/kg, iv; type: ADME, organism-based; design: dose 1 mg/kg, route intravenous; details: in vivo, read-out: Vdss
In short: (§7)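 Single intravenous dose of 1 mg/kg in DMSO vehicle to male Sprague–Dawley rats (N = 3/group). Clearance, steady-state volume of distribution and half-life were determined from plasma levels.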

Rattus norvegicus [19] = assay: Ratio of AUC (0 to 24 hrs) at 100 mg/kg, po to AUC (0 to 24 hrs) at 3 mg/kg, po in Sprague-Dawley rat; type: ADME, organism-based; details: in vivo
In short: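 Male Sprague–Dawley rats (N = 3/group) each received a single oral dose of 3 or 100 mg/kg, in 20% Captisol, 1% HPMC, 1% Pluronic F68, adjusted to pH 2.0 with MSA.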

[20] = Half life in Sprague-Dawley rat at 1 mg/kg, iv; type: ADME, organism-based; design: dose 1 mg/kg, route intravenous; details: in vivo; in short: as §7
[21] = Plasma concentration in Lewis rat at 3 mg/kg, po after 24 hrs; type: ADME, organism-based; design: dose 3 mg/kg, route oral; in short: as §2
Rattus norvegicus [22] = assay: (§8) Clearance in Sprague-Dawley rat at 1 mg/kg, iv; type: ADME, organism-based; design: dose 1 mg/kg, route intravenous; details: in vivo; in short: as §7
[23] = Plasma concentration in Lewis rat at 0.3 mg/kg, po after 24 hrs; type: ADME, organism-based; design: dose 0.3 mg/kg, route oral; in short: as §2
[24] = target: T2, Sphingosine 1-phosphate receptor 3; assay: Agonist activity at human S1P3 receptor expressed in CHO-K1 cells co-expressing Gq/i5 G-protein assessed as calcium mobilization by FLIPR assay relative to S1P; type: functional, cell-based
In short: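 Ca2+ mobilization in CHO-K1 cells expressing hS1P3 and a chimeric Gq/i5 G-protein. Efficacy expressed as % relative to S1P; compounds not reaching >10% of control activity reported as greater than the highest concentration tested.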

[25] = as §4; type: ADME, organism-based; details: Sprague-Dawley, in vivo; in short: as §5
[26] = as §6; type: ADME, organism-based, Plasma; design: time < 24 hr, dose 3 mg/kg, route oral; details: Sprague-Dawley, plasma
[27] = as §8; type: ADME, organism-based; design: dose 1 mg/kg, route intravenous; details: Sprague-Dawley, in vivo; in short: as §7

Row | Efficacy [1] | EC50 [2] | solubility [3] | concentration at 24 h [4] | microsomal CLint [5] | solubility [7] | efflux ratio [8] | EC50 [9] | solubility [10] | Papp [11] | Compound | Activity (Rattus norvegicus [6]) | other results
1 | 110% | 60 nM | < 1 µg/mL | 5.1 ng/mL | < 14 µL/min/mg | 12 µg/mL (≈ 28.3 µM) | 0.8 | > 2500 nM | 5.2 µg/mL (≈ 12.3 µM) | 11 ×10⁻⁶ cm/s | Cn1cc(C(=O)Nc2ccc(-c3ccccn3)c(C(F)(F)F)c2)c(=O)c2ccccc21 | 25% | –
2 | – | – | 6.6 µg/mL (≈ 15.9 µM) | 63 ng/mL | – | 17 µg/mL (≈ 40.9 µM) | – | > 25000 nM | 16 µg/mL (≈ 38.5 µM) | 2.3 ×10⁻⁶ cm/s | COc1ccncc1C(=O)NC(=O)Nc1ccc(-c2ccccc2)c(C(F)(F)F)c1 | -78% | –
3 | 170% | 2900 nM | < 1 µg/mL | – | < 14 µL/min/mg | < 1 µg/mL | 1.9 | > 2500 nM | 13 µg/mL (≈ 30.7 µM) | 11 ×10⁻⁶ cm/s | Cn1cc(C(=O)Nc2cnc(-c3ccccc3)c(C(F)(F)F)c2)c(=O)c2ccccc21 | – | –

Continued, compound first:

Row | Compound | Efficacy [1] | EC50 [2] | solubility [3] | concentration at 24 h [4] | microsomal CLint [5] | solubility [7] | efflux ratio [8] | EC50 [9] | solubility [10] | Papp [11] | Activity (Rattus norvegicus [6]) | other results
4 | CCCCCCCCCCCCC/C=C/[C@@H](O)[C@@H](N)COP(=O)(O)O | 91% | 18 nM | – | – | – | – | – | – | – | – | – | –
5 | Cn1cc(C(=O)Nc2ccc(-c3ccccc3)c(C(F)(F)F)c2)c(=O)c2ccncc21 | 120% | 29 nM | 2.6 µg/mL (≈ 6.14 µM) | 140 ng/mL | < 14 µL/min/mg | < 1 µg/mL | 1 | > 2500 nM | 6.1 µg/mL (≈ 14.4 µM) | 3.4 ×10⁻⁶ cm/s | -36% | –
6 | Cn1cc(C(=O)Nc2ccc(-c3ccccc3)c(C(F)(F)F)c2)c(=O)c2cnccc21 | 100% | 24 nM | < 1 µg/mL | 350 ng/mL | < 14 µL/min/mg | < 1 µg/mL | 0.8 | > 2500 nM | 4.9 µg/mL (≈ 11.6 µM) | 5.7 ×10⁻⁶ cm/s | -64% | Activity (Rattus norvegicus [12]): -64%; F (Rattus norvegicus [13]): 95%; AUC (Rattus norvegicus [14]): 5100 ng·h/mL; fraction unbound [15]: 0.08; AUC(0-t) at 24 h [16]: 31000 ng·h/mL; Activity (Rattus norvegicus [17]): Dose-dependent effect; Vd [18]: 9.2 L/kg; Ratio AUC (Rattus norvegicus [19]): 6; half-life [20]: 41 h; concentration at 24 h [21]: 1100 ng/mL; CL (Rattus norvegicus [22]): 2.67 mL/min/kg; concentration at 24 h [23]: 96 ng/mL
7 | Cn1cc(C(=O)Nc2ccc(-c3ccccc3)c(C(F)(F)F)n2)c(=O)c2ccccc21 | 120% | 42 nM | < 1 µg/mL | 1.3 ng/mL | < 14 µL/min/mg | < 1 µg/mL | – | > 2500 nM | 2.3 µg/mL (≈ 5.43 µM) | < 1 ×10⁻⁶ cm/s | 7% | –
8 | CCCCCCCCc1ccc(CC[C@](N)(CO)COP(=O)(O)O)cc1 | – | – | – | – | – | – | – | – | – | – | – | Efficacy [24]: 35%
9 | Cn1cc(C(=O)Nc2ccc(-c3ccccc3)c(C(F)(F)F)n2)c(=O)c2cnccc21 | 120% | 20 nM | 2.4 µg/mL (≈ 5.66 µM) | 130 ng/mL | < 14 µL/min/mg | < 1 µg/mL | 1 | > 2500 nM | 10 µg/mL (≈ 23.6 µM) | 6.7 ×10⁻⁶ cm/s | -67% | Activity (Rattus norvegicus [12]): -76%; bioavailability [25]: 110%; AUC(0-t) at 24 h [26]: 12000 ng·h/mL; fraction unbound [15]: 0.02; AUC(0-t) at 24 h [16]: 130000 ng·h/mL; Activity (Rattus norvegicus [17]): Dose-dependent effect; Vd [18]: 5.1 L/kg; Ratio AUC (Rattus norvegicus [19]): 11; half-life [20]: 24 h; concentration at 24 h [21]: 640 ng/mL; clearance [27]: 2.5 mL/min/kg; concentration at 24 h [23]: 47 ng/mL
10 | Cn1cc(C(=O)Nc2ccc(-c3ccncc3)c(C(F)(F)F)c2)c(=O)c2ccccc21 | 110% | 450 nM | 7.9 µg/mL (≈ 18.7 µM) | – | 44 µL/min/mg | 6.4 µg/mL (≈ 15.1 µM) | 1.5 | > 2500 nM | 12 µg/mL (≈ 28.3 µM) | 15 ×10⁻⁶ cm/s | – | –
